Reference: ChEMBL document CHEMBL4376859, “Prodrugs for nitroreductase-based cancer therapy-3: Antitumor activity of the novel dinitroaniline prodrugs/Ssap-NtrB enzyme suicide gene system: Synthesis, in vitro and in silico evaluation in prostate cancer” (Eur J Med Chem, 2020)
Calls of active or inactive are those of the source. No cut-off for these calls is given here.

Tests used:
HUVEC [1] = assay: Cytotoxicity against human HUVEC cells assessed as cell viability after 48 hrs by MTT assay; type: cell-based; conditions: human, huvec
Procedure, shortened: (§1)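 Hep3B hepatoma, PC-3 prostate cancer and HUVEC (healthy control) cells were exposed to nitro compounds at 150, 75, 38, 19 and 9 µM for 24 h and 48 h. Viability was read by MTT assay, and IC50 values were derived from the growth inhibition curves.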

PC-3 [2] = assay: Cytotoxicity against human PC3 cells assessed as cell viability after 48 hrs by MTT assay; type: functional, cell-based; procedure, shortened: as §1
[3] = Cytotoxicity against human HUVEC cells assessed as cell viability at 9 to 150 uM after 24 hrs by MTT assay relative to control; type: cell-based; conditions: read-out: Activity; procedure, shortened: as §1
PC-3 [4] = assay: Cytotoxicity against human PC3 cells assessed as cell viability after 24 hrs by MTT assay; type: functional, cell-based; conditions: pc-3; procedure, shortened: as §1
Hep 3B2 [5] = assay: Cytotoxicity against human Hep3B cells assessed as cell viability after 24 hrs by MTT assay; type: functional, cell-based; procedure, shortened: as §1
PC-3 [6] = assay: Cytotoxicity against human PC3 cells assessed as cell viability at 9 to 150 uM after 24 hrs by MTT assay relative to control; type: functional; procedure, shortened: as §1
Hep 3B2 [7] = assay: Cytotoxicity against human Hep3B cells assessed as cell viability after 48 hrs by MTT assay; type: functional, cell-based; procedure, shortened: as §1
[8] = Cytotoxicity against human HUVEC cells assessed as cell viability at 9 to 150 uM after 48 hrs by MTT assay relative to control; type: cell-based; conditions: read-out: Activity; procedure, shortened: as §1
HUVEC [9] = assay: Cytotoxicity against human HUVEC cells assessed as cell viability after 24 hrs by MTT assay; type: cell-based; conditions: human, huvec; procedure, shortened: as §1
PC-3 [10] = assay: Cytotoxicity against human PC3 cells assessed as reduction in cell viability after 48 hrs by SRB assay; type: functional, cell-based
Procedure, shortened: (§2)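 Compounds were reduced outside the cells by purified His-tag (Ni column) Ssap-NtrB. The reaction mix held 600 µM NADH and compound (150, 39, 9 µM, or 180, 18, 1.8 nM) and was applied to PC-3 cells. Controls were compound alone in 25 mM Tris/HCl pH 7.5, and enzyme alone at 31 µg/mL. After 48 h, SRB absorbance was read at 492 nm and converted to % viability.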

Putative nitroreductase [11] = target: T1, Putative nitroreductase (Staphylococcus saprophyticus subsp. saprophyticus (strain ATCC 15305 / DSM20229 / NCIMB 8711 / NCTC 7292 / S-41), UniProt Q4A0P1); assay: Substrate activity at Staphylococcus saprophyticus nitroreductase expressed in Escherichia coli BL21 (DE3) assessed as retention time by HPLC analysis; type: ADME
T1 sequence (Q4A0P1 whole entry): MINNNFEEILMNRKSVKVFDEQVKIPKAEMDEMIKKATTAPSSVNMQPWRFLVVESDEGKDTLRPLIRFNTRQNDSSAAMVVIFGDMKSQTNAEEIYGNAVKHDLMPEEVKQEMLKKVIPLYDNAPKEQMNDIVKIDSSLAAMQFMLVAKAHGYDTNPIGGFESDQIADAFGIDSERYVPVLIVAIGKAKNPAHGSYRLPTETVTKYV

PC-3 [12] = assay: Cytotoxicity against human PC3 cells assessed as cell viability at 9 to 150 uM after 48 hrs by MTT assay relative to control; type: functional; procedure, shortened: as §1
[13] = target: T2, Oxygen-insensitive NAD(P)H nitroreductase (Escherichia coli K-12, UniProt P38489); assay: Substrate activity at Escherichia coli nitroreductase nfsB assessed as Km using NADH as cofactor in Tris-Cl buffer at pH 7.5 by spectrophotometric method based Michaelis-Menten plot analysis; type: ADME
T2 sequence (P38489 whole entry): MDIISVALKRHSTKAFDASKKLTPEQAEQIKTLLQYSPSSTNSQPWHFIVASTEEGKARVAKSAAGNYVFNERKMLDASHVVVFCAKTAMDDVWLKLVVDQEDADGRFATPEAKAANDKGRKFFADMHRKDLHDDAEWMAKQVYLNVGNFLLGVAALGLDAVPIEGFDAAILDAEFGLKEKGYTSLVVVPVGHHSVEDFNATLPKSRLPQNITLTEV

[14] = target: T2, Oxygen-insensitive NAD(P)H nitroreductase; assay: Substrate activity at Escherichia coli nitroreductase nfsB assessed as ratio of Kcat/Km using NADH as cofactor in Tris-Cl buffer at pH 7.5 by spectrophotometric method based Michaelis-Menten plot analysis relative to CB1954/NfsB; type: ADME
nitroreductase nfsA = assay: Substrate activity at Escherichia coli nitroreductase nfsA assessed as Km using NADPH as cofactor in Tris-Cl buffer at pH 7.5 by spectrophotometry based Michaelis-Menten plot analysis; type: ADME; conditions: Escherichia coli nitroreductase nfsA enzyme
[15] = target: T2, Oxygen-insensitive NAD(P)H nitroreductase; assay: Substrate activity at Escherichia coli nitroreductase nfsB assessed as ratio of Kcat/Km using NADH as cofactor in Tris-Cl buffer at pH 7.5 by spectrophotometric method based Michaelis-Menten plot analysis; type: ADME
[16] = Substrate activity at Escherichia coli nitroreductase nfsA assessed as ratio of Kcat/Km using NADPH as cofactor in Tris-Cl buffer at pH 7.5 by spectrophotometry based Michaelis-Menten plot analysis; type: ADME
[17] = Substrate activity at Escherichia coli nitroreductase nfsA assessed as Kcat using NADPH as cofactor in Tris-Cl buffer at pH 7.5 by spectrophotometric method; type: ADME
[18] = target: T2, Oxygen-insensitive NAD(P)H nitroreductase; assay: Substrate activity at Escherichia coli nitroreductase nfsB assessed as Kcat using NADH as cofactor in Tris-Cl buffer at pH 7.5 by spectrophotometric method; type: ADME
[19] = Substrate activity at Escherichia coli nitroreductase nfsA assessed as ratio of Kcat/Km using NADPH as cofactor in Tris-Cl buffer at pH 7.5 by spectrophotometric method based Michaelis-Menten plot analysis relative to CB1954/NfsB
Hep 3B2 [20] = assay: Cytotoxicity against human Hep3B cells assessed as cell viability at 9 to 150 uM after 24 hrs by MTT assay relative to control; type: functional; procedure, shortened: as §1
PC-3 [21] = assay: Cytotoxicity against human PC3 cells […] Staphylococcus saprophyticus nitroreductase NtrB assessed as reduction in cell viability in presence of NADH as cofactor after 48 hrs by SRB assay; type: functional, cell-based; conditions: PC-3, 48 h; procedure, shortened: as §2
Putative nitroreductase [22] = target: T1, Putative nitroreductase; assay: Substrate activity at Staphylococcus saprophyticus nitroreductase NtrB assessed as Kcat/Km using NADPH as cofactor in Tris-Cl buffer at pH 7.5 by HPLC analysis relative to CB1954/NfsB; type: ADME
Hep 3B2 [23] = assay: Cytotoxicity against human Hep3B cells assessed as cell viability at 9 to 150 uM after 48 hrs by MTT assay relative to control; type: functional; procedure, shortened: as §1
Putative nitroreductase [24] = target: T1, Putative nitroreductase; assay: Substrate activity at Staphylococcus saprophyticus nitroreductase NtrB assessed as Km using NADPH as cofactor in Tris-Cl buffer at pH 7.5 incubated for 30 mins by HPLC analysis; type: ADME; conditions: pH 7.5, 0.5 h
Putative nitroreductase [25] = target: T1, Putative nitroreductase; assay: Binding affinity to Staphylococcus saprophyticus nitroreductase NtrB
Nitroreductase = target: T3, Nitroreductase (Bacillus amyloliquefaciens, UniProt Q8VSR5); assay: Substrate activity at Bacillus amyloliquefaciens nitroreductase ywrO assessed as ratio of Kcat/Km using NADPH as cofactor in sodium phosphate buffer at pH 7.5 by HPLC analysis relative to CB1954/NfsB; type: ADME
T3 sequence (Q8VSR5 whole entry): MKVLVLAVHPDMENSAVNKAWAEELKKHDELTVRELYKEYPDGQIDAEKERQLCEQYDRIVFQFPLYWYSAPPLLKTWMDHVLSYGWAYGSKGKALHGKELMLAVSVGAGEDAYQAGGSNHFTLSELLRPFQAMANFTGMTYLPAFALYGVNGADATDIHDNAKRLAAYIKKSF

Putative nitroreductase [26] = target: T1, Putative nitroreductase; assay: Substrate activity at Staphylococcus saprophyticus nitroreductase NtrB assessed as ratio of Kcat/Km using NADPH as cofactor in Tris-Cl buffer at pH 7.5 incubated for 30 mins by HPLC analysis; type: ADME; conditions: pH 7.5, 0.5 h
Putative nitroreductase [27] = target: T1, Putative nitroreductase; assay: Substrate activity at Staphylococcus saprophyticus nitroreductase NtrB assessed as Kcat using NADPH as cofactor in Tris-Cl buffer at pH 7.5 incubated for 30 mins by HPLC analysis; type: ADME; conditions: pH 7.5, 0.5 h
Putative nitroreductase [28] = target: T1, Putative nitroreductase; assay: Substrate activity at Staphylococcus saprophyticus nitroreductase NtrB assessed as ratio of Kcat/Km using NADPH as cofactor in Tris-Cl buffer at pH 7.5 incubated for 30 mins by HPLC analysis relative to CB1954/NfsB; type: ADME; conditions: pH 7.5, 0.5 h

Compound | viability at 24 h, up to 150 µM [3] [%] | Activity (PC-3 [6]) [%] | viability at 48 h, up to 150 µM [8] [%] | Activity (PC-3 [10]) | Retention_time (Putative nitroreductase [11]) [min] | Activity (PC-3 [12]) [%] | Km [13] [µM] | fold change (FC) [14] | Km (nitroreductase nfsA) [µM] | Kcat/Km [15] [M⁻¹ s⁻¹] | Kcat/Km [16] [M⁻¹ s⁻¹] | Kcat [17] [s⁻¹] | Kcat [18] [s⁻¹] | fold change (FC) [19] | Activity (Hep 3B2 [20]) [%] | IC50 (PC-3 [21]) [µM] | Activity (Hep 3B2 [23]) | other results
O=[N+]([O-])c1ccc(Nc2ccccc2)c([N+](=O)[O-])c1 | > 80 | >80 | > 80 | inactive | 18.41 | >80 | – | – | – | – | – | – | – | – | – | – | – | Activity (HUVEC [1]): Non-Toxic; IC50 (PC-3 [2]): Not Active; IC50 (PC-3 [4]): Not Active; IC50 (Hep 3B2 [5]): 84.9 µM; IC50 (Hep 3B2 [7]): 150 µM; Activity (HUVEC [9]): Non-Toxic
CS(=O)(=O)OCCN(CCBr)c1c(C(=O)NCCO)cc([N+](=O)[O-])cc1[N+](=O)[O-] | – | – | – | – | – | – | 4500 | 2.32 | 100 | 13000 | 120000 | 12 | 60 | 21.43 | – | – | – | –
CC(C)Nc1ccc([N+](=O)[O-])cc1[N+](=O)[O-] | > 80 | >80 | > 80 | inactive | 17.94 | >80 | – | – | – | – | – | – | – | – | >80 | 9.77 | 51 - 80% | fold change (FC) (Putative nitroreductase [22]): 0.74
NC(=O)c1cc(N2CC2)c([N+](=O)[O-])cc1[N+](=O)[O-] [TRETAZICAR] | > 80 | >80 | > 80 | inactive | – | >80 | 11000 | 1 | 220 | 5600 | 73000 | 16 | 62 | 13.04 | >80 | 0.00179 | >80% | Km (Putative nitroreductase [24]): 1070 µM; Ki (Putative nitroreductase [25]): 5.96 µM; fold change (FC) (Nitroreductase): 2.37; Kcat/Km (Putative nitroreductase [26]): 2120 M⁻¹ s⁻¹; Kcat (Putative nitroreductase [27]): 2.26 s⁻¹; fold change (FC) (Putative nitroreductase [28]): 0.38
